A short description of this assay: Tested for inhibition of Uridine Phosphorylase (UrdPase) in murine liver. In outline: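 Mouse liver enzyme in a radiochemical assay: [2-¹⁴C]uridine (170 µM, 7.1 µCi/µmol) converted to [2-¹⁴C]uracil in 20 mM potassium phosphate pH 8.0, 1 mM EDTA, 1 mM dithiothreitol, with or without inhibitor. Incubated 30 min at 37 °C, stopped by heating 1 min at 100 °C. Uridine and uracil separated by TLC. Enzyme amount set to give 10% conversion uninhibited.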
One may read the IC50 as the concentration that gives 50% inhibition. The molecule `O=c1[nH]c(=O)n(COC(CO)CO)cc1Cc1cccc(Oc2cccc(F)c2)c1` gave an IC50 of 8.2 nM.

The molecule `O=c1[nH]c(=O)n(COC(CO)CO)cc1Cc1cccc(Oc2ccc(F)cc2)c1` displayed an IC50 of 22 nM.

`O=c1[nH]c(=O)n(COCCO)cc1Cc1cccc(Oc2ccccc2)c1` had a half-maximal inhibitory concentration (IC50) of 14 nM.

The molecule `O=c1[nH]c(=O)n(COC(CO)CO)cc1Cc1cccc(Oc2ccccc2)c1` returned an IC50 of 10 nM.

As for `O=c1[nH]c(=O)n(COCCO)cc1Cc1cccc(Oc2ccc(Cl)cc2)c1`, the IC50 is 84 nM.

`COc1cccc(Oc2cccc(Cc3cn(COCCO)c(=O)[nH]c3=O)c2)c1` registered an IC50 of 31 nM.

With `O=c1[nH]c(=O)n(COCCO)cc1Cc1cccc(Oc2cccc(Cl)c2)c1`, the IC50 came out at 15 nM.

For the molecule `O=c1[nH]c(=O)n(COCCO)cc1Cc1cccc(Oc2ccc(F)cc2)c1`, the IC50 was determined as 98 nM.

In the case of `O=c1[nH]c(=O)n(COC(CO)CO)cc1Cc1cccc(Oc2cccc(Cl)c2)c1`, the IC50 is 1.4 nM.

With `N#Cc1cccc(Oc2cccc(Cc3cn(COCCO)c(=O)[nH]c3=O)c2)c1`, half-maximal inhibition (IC50) required 5.9 nM.

For the molecule `COc1ccc(Oc2cccc(Cc3cn(COCCO)c(=O)[nH]c3=O)c2)cc1`, the IC50 amounted to 210 nM.

As for `O=c1[nH]c(=O)n(COCCO)cc1Cc1cccc(Oc2cccc(F)c2)c1`, the IC50 stood at 14 nM.

On to `Cc1cccc(Oc2cccc(Cc3cn(COCCO)c(=O)[nH]c3=O)c2)c1`, for which the IC50 came to 13 nM. The IC50 values of the last two molecules are within 1.5-fold of each other.

Turning to `O=c1[nH]c(=O)n(COCCO)cc1Cc1cccc(Oc2cccc(C(F)(F)F)c2)c1`, the IC50 came out at 32 nM.

The values are drawn from ChEMBL document CHEMBL1129991, “Inhibition of uridine phosphorylase. Synthesis and structure-activity relationships of aryl-substituted 1-((2-hydroxyethoxy)methyl)-5-(3-phenoxybenzyl)uracil” (J Med Chem, 1997).
